Source: PubChem
Shown are actives, neighbours in structure and some others; about 1.6% of the full set was active somewhere.
FLuc act counter = affects firefly luciferase, flagging false hits in luciferase stimulation screens. P08659. ATPlite luciferase biochemical, luminescence, 10 min; 0 = ATP-free wells, 1 = DMSO control. activation factor at 10 µM. 200,000 tested, under 10 active. AID 1027;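 active = luciferase activation factor, scaled between plate controls, of at least 2 with compound at 10 µM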
Target sequence (P08659 whole entry, looked up): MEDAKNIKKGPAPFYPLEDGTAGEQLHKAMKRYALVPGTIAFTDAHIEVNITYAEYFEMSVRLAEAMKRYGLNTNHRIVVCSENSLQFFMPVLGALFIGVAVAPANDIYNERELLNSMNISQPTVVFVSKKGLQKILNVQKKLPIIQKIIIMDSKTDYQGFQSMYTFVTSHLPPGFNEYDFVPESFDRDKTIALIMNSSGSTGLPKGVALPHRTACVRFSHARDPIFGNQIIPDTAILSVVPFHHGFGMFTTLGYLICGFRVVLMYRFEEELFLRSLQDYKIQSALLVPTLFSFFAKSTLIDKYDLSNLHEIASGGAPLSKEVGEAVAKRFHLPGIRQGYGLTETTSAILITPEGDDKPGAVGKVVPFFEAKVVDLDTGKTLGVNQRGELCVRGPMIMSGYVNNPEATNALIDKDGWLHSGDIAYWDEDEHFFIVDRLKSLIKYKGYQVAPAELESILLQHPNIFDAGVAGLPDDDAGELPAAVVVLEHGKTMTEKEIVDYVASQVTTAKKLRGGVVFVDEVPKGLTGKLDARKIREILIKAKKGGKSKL
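Assay system: Luciferase/luciferin detection reagent, cell-free biochemical luciferase assay / Also added: ATP substrate / Schedule: 10 min at ambient temperature / Measured by: luminescence measurement of luciferase light output / Benchmarks: low control with PBS replacing ATP, high control enzyme plus ATP without compound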
PPC-1+TRAIL kill = compounds killing PPC-1 cancer cells with TRAIL present (potentiator screen, no TRAIL-free arm); PPC-1 cells + TRAIL, ATPLite viability luminescence; cell killing (% activity), % at 4 µM or 5 µM; AID 1443; actives 0.41% (n = 220,000);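 active = cell killing above 50% in the first pass at 4 µM, then a duplicate retest at 5 µM averaging 50% or more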;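 note: plate controls were cells with TRAIL plus DMSO for no effect and medium-only wells lacking cells for full effect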
TRAIL sens C8 = caspase-8 TRAIL sensitization. NB7+C8 cells + TRAIL, ATPlite viability luminescence. inhibition (viability loss, TRAIL sensitization), % at 10 µM. actives 1% (n = 360,000). AID 624354;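 active = compounds causing at least 50% loss of cell viability in the single-dose screen, relative to plate controls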
FLuc inh counter = counter-screen for luciferase assay inhibitors: firefly luciferase inhibition; ATPLite firefly luciferase biochemical luminescence, 10 min; inhibition, % at 10 µM; actives 1.5% (n = 200,000);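 active = inhibition above about 50% when tested at 10 µM, limit read from the data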
* = called active by the depositor; / = no result shown.

SMILES | FLuc act counter | PPC-1+TRAIL kill | TRAIL sens C8 | FLuc inh counter
COc1cccc(NC(=O)Nc2nc(-c3ccc(OC)c(OC)c3)cs2)c1 | / | / | 96.7* | /
CCN(CC)c1ccc(N)cc1 | / | / | 60.4* | /
O=C(c1nn2c(C(F)(F)F)cc(-c3ccccc3)nc2c1Cl)N1CCN2CCCC2C1 (configuration not stated) | / | / | -12.1 | /
c1ccc(-c2ccc(-c3ccccn3)nn2)nc1 | 0.4 | 16.3 | / | 59.7*
Cc1ccc2nc(NC(=S)NC(=O)c3cccs3)sc2c1 | 0.1 | 26.9 | 79.1* | 90.1*
O=C(N/N=C/c1ccccc1O)c1cccc(C(F)(F)F)c1 | 1 | 52.5* | 20.9 | -2.0
O=C(CCN1C(=O)c2ccccc2C1=O)Nc1ccc(F)cc1 | 1 | 7.4 | -15.7 | -0.9
CCC1CCC(c2nnc(-c3ccc([N+](=O)[O-])cc3)o2)CC1 (configuration not stated) | 1.1 | 8.1 | -19.1 | -7.6
Cc1[nH]n(-c2nc(-c3cccc([N+](=O)[O-])c3)cs2)c(=O)c1C | 0.4 | 26.3 | 27.7 | 61.0*
COc1ccc(/C(C)=N/Nc2nncc3ccccc23)cc1 | / | / | 60.3* | /
C(=N\Nc1nc2ccccc2[nH]1)/c1ccccc1 | 0.7 | / | 3.6 | 34.3
CCN1CCN(Cc2ccc(NC(=O)c3ccc(C)c(NC(=O)c4ccc5n[nH]nc5c4)c3)cc2C(F)(F)F)CC1 | / | -2.5 | -9.6 | /
COc1cccc(C(=O)c2c[nH]c(C(=O)NCCCN3CCOCC3)c2)c1 | 1.1 | 18.0 | -10.2 | -6.6
COc1ccccc1NC(=O)Nc1ccc2c(c1)nnn2C | 0.7 | 39.8 | 54.2* | 34.4
COc1cccc(/C=N/n2c(N)c(S(=O)(=O)c3cccs3)c3nc4ccccc4nc32)c1 | 1 | 12.5 | 6.8 | -2.3
COc1ccc(/C=C/C(=O)Nc2cccc(C(C)=O)c2)cc1 | 0.3 | 47.9 | 41.7 | 69.6*
Cc1ccccc1-n1c(C)cc(/C=N/NC(=O)c2ccncc2)c1C | 0.4 | 4.1 | 5.4 | 55.2*
O=C(c1ccccc1)c1ccc2nc(Nc3ccccc3)c3nncn3c2c1 | / | -4.9 | 18.8 | /
Cn1cc([N+](=O)[O-])c(C(=O)Nc2ccc(C3CCCCC3)cc2)n1 | 0.9 | 46.0 | 60.9* | 13.9
COc1cccc(NC(=O)c2ccc(OC(F)(F)F)cc2)c1 | / | / | 49.5* | /
COc1ccccc1-c1coc2cc(OC(=O)/C=C/c3ccccc3)ccc2c1=O | 1.1 | 4.2 | -3.1 | -5.0
Cc1ccc(C(=O)O/N=C(\N)c2ccccn2)c(Cl)c1 | / | / | 90.6* | /
Cc1c(OCC(=O)NCc2cccnc2)ccc2c3c(c(=O)oc12)CCC3 | / | / | -3.1 | /
Cc1coc2c1C(=O)C(=O)c1c-2ccc2c(C)cccc12 | / | 27.6 | 53.6* | /
COc1ccc(Cn2c(SCc3cc(C)ccc3C)nc3cc(OC)c(OC)cc3c2=N)cc1 | 1 | 18.4 | 91.7* | 0.3
SMILES | FLuc act counter | PPC-1+TRAIL kill | TRAIL sens C8 | FLuc inh counter
O=C(N/N=C/c1ccc(O)cc1)c1ccc(NC(=O)c2ccccc2Br)cc1 | 1 | 9.0 | 11.3 | -2.9
CCCCNC(=O)c1ccc(Cn2c(=S)[nH]c3c([nH]c4ccc(OC)cc43)c2=O)cc1 | 1.1 | 17.2 | 70.4* | -5.7
Oc1ccc2ccccc2c1/C=N/Nc1nnc(-c2ncc[nH]2)c2ccccc12 | 0.8 | -4.0 | 21.5 | 15.9
Cc1ccc(-n2c(C)cc(C(=O)NS(=O)(=O)c3ccc(C)cc3)c2C)cc1 | 1 | 14.0 | -9.2 | -2.4
O=C(c1ccc(-c2ccc(Cl)cc2Cl)o1)N1CCOCC1 | 0.5 | 39.6 | 29.8 | 51.3*
COC(=O)c1cc(C)sc1NC(=O)CN1CCN(C(=O)c2ccco2)CC1 | / | / | 11.0 | /
Clc1ccc(-c2nc3ccncc3[nH]2)cc1 | 0.3 | 34.1 | 41.9 | 73.1*
O=C(NCC1(c2ccccc2)CCCC1)c1ccccc1 | 1.1 | 16.4 | 9.4 | -6.3
Nc1c2c(nc3ccccc13)CCCC2 | 1.1 | 2.6 | -4.4 | -7.7
COc1ccc(NC(=O)C2CCCN(S(=O)(=O)c3cccc4nonc34)C2)cc1OC (configuration not stated) | 1 | 21.0 | -2.6 | -3.7
Cn1cc([N+](=O)[O-])c(C(=O)Nc2nc(-c3ccc(Cl)cc3)cs2)n1 | 1 | 48.0 | 93.7* | -4.1
C(=Cc1nc2ccccc2o1)c1ccc2c(c1)OCO2 | / | / | 79.6* | /
COc1cccc(C(=O)/C=C2\Sc3ccccc3N2C)c1 | 0.2 | 49.8 | 51.2* | 79.1*
CN(C)c1ccc(N=Nc2ccccc2C(=O)OCC(=O)NC2CCCC2)cc1 | 0.4 | 29.2 | 19.9 | 59.4*
COc1ccc(/C(N)=N/OC(=O)c2cccc([N+](=O)[O-])c2)cc1OC | 1.1 | 41.6 | -6.5 | -8.8
CC(C)c1ccc(/C=C/C(=O)Nc2nncs2)cc1 | 0.4 | 28.9 | 73.5* | 58.9*
COc1ccc(-c2cc3nc[nH]c(=O)c3s2)cc1 | 0.3 | 47.5 | 60.7* | 72.3*
O=C(Nc1ccccc1)Nc1ccc(C(=O)N2CCOCC2)cc1 | 0.4 | 42.8 | 11.2 | 55.2*
COc1ccc(-c2cc(C(F)(F)F)nc(-n3ccnc3C)n2)cc1 | 1.1 | -4.9 | 14.9 | -6.2
CCC(C)(C)NC(=O)C(c1ccc(OC)cc1)N(C(=O)CCC(=O)Nc1cc(C)on1)c1cccc(F)c1 (configuration not stated) | / | / | -6.1 | /
COCCSc1nc2sc3c(c2c(=O)n1-c1ccccc1)CCN(C)C3 | 1 | 22.0 | -4.6 | -3.4
C/C(=N/NC(=O)c1cc(C(C)C)[nH]n1)c1cccs1 | 0.3 | 23.5 | 24.7 | 70.3*
COc1ccc(-c2nc(N/N=C(\C)c3ccc(O)cc3)c3ccccc3n2)cc1 | / | 44.5 | 59.3* | /
COc1ccc2c(c1)CC(C1(O)C(=O)N(C)c3ccccc31)C2=O (configuration not stated) | 1.1 | -0.8 | 6.8 | -9.6
C/C(=N\NC(=O)c1ccc2c(c1)OCO2)c1cccnc1 | / | / | 31.2 | /
SMILES | FLuc act counter | PPC-1+TRAIL kill | TRAIL sens C8 | FLuc inh counter
COc1cccc(N/C(SCc2ccccc2F)=C(/C#N)C(=O)NCc2cccs2)c1 | 1 | 19.1 | -1.2 | -3.4
CCCOc1ccc(/C=c2\sc3nc(-c4ccco4)nn3c2=O)cc1OCC | 1 | 4.5 | 5.1 | -0.1
Cc1ccc(NC(=O)c2cc3ccccc3o2)nc1 | / | / | 59.2* | /
COc1nc(-c2ccc(C)cc2)ccc1-c1noc(-c2ccco2)n1 | 1.1 | 3.3 | 4.4 | -5.3
O=C(OCn1ncc(Cl)c(Cl)c1=O)c1ccc(C(F)(F)F)cc1 | 1 | 10.8 | 78.4* | -4.9
COc1cc(/C=N/Nc2nc3ccccc3[nH]2)cc(OC)c1O | 0.4 | 9.2 | 3.6 | 61.1*
O=C(NCCCn1ccnc1)c1cccc(S(=O)(=O)Nc2ccccc2F)c1 | 1.1 | -4.2 | 0.3 | -8.9
Cc1ccc(C(=O)O/N=C(\N)Cc2cccs2)cc1[N+](=O)[O-] | / | / | 9.6 | /
c1ccc(-c2cc3c(nn2)CCc2nonc2-3)cc1 | 1 | 26.7 | -6.8 | -3.2
Cc1ccc(C(=O)Nc2ccc3ccccc3n2)cc1 | / | / | 49.8* | /
Cc1cc(/C=N\NC(=O)COc2cccc3cccnc23)c(C)n1-c1ccccc1 | 0.3 | 12.5 | 22.6 | 71.4*
O=C(N/N=C/c1ccc(O)cc1)c1cccc(C(F)(F)F)c1 | 1.1 | -4.2 | 5.9 | -5.7
COc1ccc(NC(=O)c2cc3ccccc3o2)cc1 | 0.5 | 40.3 | 37.9 | 52.6*
